Experimental data pooled from the literature.
Lines come from different studies, so protocols differ.
Cell line: HeLa
Effect on: cell growth or viability

For `COc1cc2nnn(S(=O)(=O)c3ccc(N(C)C)cc3)c2cc1OC`, the IC50 was 55 µM (XTT; 72 h).
For `CCOP(=O)(OCC)[C@@H]1C[C@@H](n2cc(Cn3ccc(NC(C)=O)nc3=O)nn2)ON1C` (racemic), the CC50 was > 250 µM (72 h).
`CCCCCCCCCc1cn(CCN2CCN(C(=O)c3c(C)nc4cc(C)ccn34)CC2)nn1` has a CC50 of 62.7 µM (resazurin).
With `COC(=O)CNC(=O)C(=O)OC` the CC50 was > 1000 µM.
For `CCOP(=O)(OCC)[C@@H]1C[C@H](n2cc(C(=O)OC)nn2)ON1C` (relative stereo), the CC50 was > 250 µM (72 h).
For `COc1cc(NS(=O)(=O)c2ccc([N+](=O)[O-])cc2)cc(OC)c1`, the IC50 was > 100 µM (XTT; 72 h).
The CC50 of `Cc1ccc(-n2cc(CN3CCN(C(=O)c4c(C)nc5ccc(Cl)cn45)CC3)nn2)cc1C` is reported as > 100 µM (resazurin).
`COc1ccc(NS(=O)(=O)c2ccc(N)cc2)cc1OC` gave an IC50 of > 100 µM (XTT; 72 h).
With `CCOP(=O)(OCC)[C@@H]1C[C@H](n2cc(-c3ccccn3)nn2)ON1C` the CC50 was > 250 µM (72 h).
For `Cc1nc2ccc(Cl)cn2c1C(=O)N1CCN(Cc2cn(-c3cccc([N+](=O)[O-])c3)nn2)CC1`, the CC50 was > 100 µM (resazurin).
With `CCOP(=O)(OCC)[C@@H]1C[C@H](n2cc(-c3nccn3C)nn2)ON1C` the CC50 was > 250 µM (72 h).
With `CC(=O)O[C@H]1C(=O)[C@@]2(C)[C@H]([C@H](OC(=O)c3ccccc3)[C@]3(O)C[C@H](OC(=O)[C@H](O)[C@@H](NC(=O)c4ccccc4)c4ccccc4)C(C)=C1C3(C)C)[C@]1(OC(C)=O)CO[C@@H]1C[C@@H]2O` the IC50 was 4.8 µM (MTT; 48 h).
With `CCCCCCCCCc1cn(CCN2CCN(C(=O)c3c(C)nc4ccc(Cl)cn34)CC2)nn1` the CC50 was > 100 µM (resazurin).
With `CNc1ccc(S(=O)(=O)Nc2ccc(OC)nc2)cc1` the IC50 was > 100 µM (XTT; 72 h).
The CC50 of `CCOP(=O)(OCC)[C@@H]1C[C@H](n2cc(Cn3cnc4c(N)ncnc43)nn2)ON1C` (relative stereo) is reported as ≥ 250 µM (72 h).
`Cc1ccn2c(C(=O)N3CCN(Cc4cn(-c5ccc(F)c(Cl)c5)nn4)CC3)c(C)nc2c1` has a CC50 of > 100 µM (resazurin).
`COc1ccc(S(=O)(=O)Nc2cc(C#N)ccc2OS(=O)(=O)c2ccc(OC)cc2)cc1` gave an IC50 of 77 µM (XTT; 72 h).
For `Cc1ccn2c(C(=O)N3CCN(Cc4cn(-c5ccccc5)nn4)CC3)c(C)nc2c1`, the CC50 was > 100 µM (resazurin).
`COc1ccc(OC)c(NS(=O)(=O)c2ccc(OC)c([N+](=O)[O-])c2)c1` has an IC50 of > 100 µM (XTT; 72 h).
